According to paper PMC7227796 (ACS chemical neuroscience, 2020):
Counter-ions that a name gives are not always drawn.

Assays:
GluK2 = GluK2 (Rattus norvegicus, UniProt P42260); experiment: Radioligand binding at recombinant homomeric GluK2
Method in brief: (§1)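 Membranes from sf9 cells expressing rat homomeric GluK1, GluK2 or GluK3 were incubated in 50 mM Tris-HCl, pH 7.1, for 2 h at 4 °C. Radioligand was [3H]-(S)-NF608 for GluK1 and [3H]kainic acid for GluK2 and GluK3. Samples were filtered on GF/B, washed twice with ice-cold buffer, dried for 1 h at 70 °C and counted by scintillation. Ki came from 12–16-point triplicate curves. Single-point % specific binding is mean ± SD of three experiments, at 10 μM test compound where stated.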

[1] = biological target: GluN1/GluN2A NMDA receptor (Rattus norvegicus, UniProt P35439+Q00959); experiment: Two-electrode voltage-clamp recordings, Xenopus oocytes expressing GluN1/GluN2A; format: cell-based
Method in brief: (§2)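 Xenopus oocytes were injected with rat GluN1-1a and GluN2A, 2B, 2C or 2D cRNA at a 1:2 ratio. Two-electrode voltage clamp was run 2–6 days later at room temperature and −40 mV. Bath was 90 NaCl, 1 KCl, 10 HEPES, 0.5 BaCl2, 0.01 EDTA (mM), pH 7.4. Currents were evoked by 1 μM glutamate plus 100 μM glycine, with test compound gravity-perfused. Hill fits gave IC50 per oocyte (5–6 oocytes). Ki was derived by Cheng-Prusoff using earlier glutamate EC50 values.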

[2] = biological target: GluN1/GluN2A NMDA receptor (Rattus norvegicus, UniProt Q00959); experiment: as above; format: cell-based; conditions: two-electrode voltage-clamp
Method in brief: as §2

[3] = biological target: GluN1/GluN2D NMDA receptor (Rattus norvegicus, UniProt P35439+Q62645); experiment: Two-electrode voltage-clamp recordings, Xenopus oocytes expressing GluN1/GluN2D; format: cell-based
Chain of GluN1/GluN2D NMDA receptor (Q62645 28-1323, other chains not shown): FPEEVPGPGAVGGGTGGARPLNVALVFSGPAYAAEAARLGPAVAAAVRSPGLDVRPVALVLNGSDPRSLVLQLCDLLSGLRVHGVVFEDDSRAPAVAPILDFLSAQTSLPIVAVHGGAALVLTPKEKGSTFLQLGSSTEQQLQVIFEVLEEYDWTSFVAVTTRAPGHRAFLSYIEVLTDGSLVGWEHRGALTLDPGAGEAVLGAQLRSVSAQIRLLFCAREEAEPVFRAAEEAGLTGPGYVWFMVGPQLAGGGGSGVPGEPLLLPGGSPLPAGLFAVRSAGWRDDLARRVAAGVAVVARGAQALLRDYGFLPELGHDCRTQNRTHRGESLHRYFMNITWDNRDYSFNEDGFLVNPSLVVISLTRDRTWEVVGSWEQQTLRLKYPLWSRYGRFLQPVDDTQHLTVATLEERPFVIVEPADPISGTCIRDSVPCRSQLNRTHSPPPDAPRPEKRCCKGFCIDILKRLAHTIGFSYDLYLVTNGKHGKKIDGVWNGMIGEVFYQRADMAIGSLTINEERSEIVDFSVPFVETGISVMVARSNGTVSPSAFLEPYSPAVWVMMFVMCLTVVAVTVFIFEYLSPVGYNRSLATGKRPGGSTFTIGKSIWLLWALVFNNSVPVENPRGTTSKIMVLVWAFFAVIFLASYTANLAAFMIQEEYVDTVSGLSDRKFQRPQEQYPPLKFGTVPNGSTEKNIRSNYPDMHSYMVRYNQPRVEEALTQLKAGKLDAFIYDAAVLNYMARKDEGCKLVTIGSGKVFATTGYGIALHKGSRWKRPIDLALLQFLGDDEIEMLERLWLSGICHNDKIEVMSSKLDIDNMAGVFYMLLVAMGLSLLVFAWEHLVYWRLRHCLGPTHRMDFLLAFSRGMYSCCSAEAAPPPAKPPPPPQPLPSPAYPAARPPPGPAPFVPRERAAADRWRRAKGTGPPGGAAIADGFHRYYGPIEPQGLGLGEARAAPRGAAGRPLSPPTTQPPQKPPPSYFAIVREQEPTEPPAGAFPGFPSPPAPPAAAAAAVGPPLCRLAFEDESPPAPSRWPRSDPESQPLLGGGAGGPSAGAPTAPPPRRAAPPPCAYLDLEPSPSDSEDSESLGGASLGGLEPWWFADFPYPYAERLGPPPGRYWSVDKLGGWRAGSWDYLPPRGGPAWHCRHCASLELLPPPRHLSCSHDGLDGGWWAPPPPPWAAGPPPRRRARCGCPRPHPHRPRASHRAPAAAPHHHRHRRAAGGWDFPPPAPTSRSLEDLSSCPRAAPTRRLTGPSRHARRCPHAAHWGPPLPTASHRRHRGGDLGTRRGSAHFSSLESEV
Method in brief: as §2

[4] = biological target: GluN1/GluN2B NMDA receptor (Rattus norvegicus, UniProt P35439+Q00960); experiment: Two-electrode voltage-clamp recordings, Xenopus oocytes expressing GluN1/GluN2B; format: cell-based
Method in brief: as §2

native AMPA receptors = experiment: Radioligand binding at native AMPA receptors; conditions: rat synaptosomes, [3H]AMPA; for IC50: read-out: AMPA IC50, native iGluRs (synaptosomes)
Method in brief: (§3)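 Rat cortical synaptosomal membranes were labelled with 5 nM [3H]AMPA (AMPA), 5 nM [3H]KA (KA) or [3H]CGP39653 (NMDA). Test compound was run at 12–16 concentrations in triplicate, with three to six independent experiments. Cpm were fitted by nonlinear regression. Values are reported as pIC50 for AMPA and KA and as pKi for NMDA, each as mean with SEM.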

[5] = biological target: GluN1/GluN2C NMDA receptor (Rattus norvegicus, UniProt P35439+Q00961); experiment: Two-electrode voltage-clamp recordings, Xenopus oocytes expressing GluN1/GluN2C; format: cell-based
Chain of GluN1/GluN2C NMDA receptor (Q00961 20-1237, other chains not shown): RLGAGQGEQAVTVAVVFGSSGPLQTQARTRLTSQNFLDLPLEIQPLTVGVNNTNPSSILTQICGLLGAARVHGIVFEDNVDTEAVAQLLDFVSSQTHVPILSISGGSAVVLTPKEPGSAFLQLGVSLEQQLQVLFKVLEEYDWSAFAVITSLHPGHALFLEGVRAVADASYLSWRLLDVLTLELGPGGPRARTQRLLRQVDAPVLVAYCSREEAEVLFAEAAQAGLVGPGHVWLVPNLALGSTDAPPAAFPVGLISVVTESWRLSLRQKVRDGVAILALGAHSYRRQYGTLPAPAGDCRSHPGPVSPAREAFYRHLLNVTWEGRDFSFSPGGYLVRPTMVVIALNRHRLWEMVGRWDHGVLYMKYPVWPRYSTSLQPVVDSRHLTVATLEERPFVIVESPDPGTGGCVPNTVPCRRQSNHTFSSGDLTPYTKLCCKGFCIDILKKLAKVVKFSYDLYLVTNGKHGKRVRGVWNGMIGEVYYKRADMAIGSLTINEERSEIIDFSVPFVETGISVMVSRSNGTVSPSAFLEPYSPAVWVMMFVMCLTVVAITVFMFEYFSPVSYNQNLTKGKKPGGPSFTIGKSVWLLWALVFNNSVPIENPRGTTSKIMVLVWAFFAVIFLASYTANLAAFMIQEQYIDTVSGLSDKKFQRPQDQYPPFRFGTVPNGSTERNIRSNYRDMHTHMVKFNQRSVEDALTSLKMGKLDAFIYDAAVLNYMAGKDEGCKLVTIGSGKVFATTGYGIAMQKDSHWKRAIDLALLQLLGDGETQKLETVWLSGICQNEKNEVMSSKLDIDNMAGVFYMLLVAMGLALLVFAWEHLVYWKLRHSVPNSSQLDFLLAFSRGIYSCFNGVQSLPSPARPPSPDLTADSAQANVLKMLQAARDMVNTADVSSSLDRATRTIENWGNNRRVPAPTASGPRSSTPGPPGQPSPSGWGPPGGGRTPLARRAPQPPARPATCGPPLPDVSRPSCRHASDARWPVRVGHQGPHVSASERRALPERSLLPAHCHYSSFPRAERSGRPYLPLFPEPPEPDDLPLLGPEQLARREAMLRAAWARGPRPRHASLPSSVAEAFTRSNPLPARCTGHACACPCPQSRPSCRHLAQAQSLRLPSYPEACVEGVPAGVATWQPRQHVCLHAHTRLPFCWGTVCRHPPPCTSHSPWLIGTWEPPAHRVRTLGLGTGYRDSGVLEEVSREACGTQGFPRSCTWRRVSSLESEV
Method in brief: as §2

native KA receptors = experiment: Radioligand binding at native KA receptors; conditions: rat synaptosomes, [3H]KA
Method in brief: as §3

native NMDA receptors = experiment: Radioligand binding at native NMDA receptors; design: species or system rat; conditions: for NMDA pKi with SEM (in brackets) / Ki: rat synaptosomes, [3H]CGP-39653; for Ki: read-out: NMDA Ki, native iGluRs (synaptosomes); for increase in affinity for native NMDA receptors: compared to 4a; for selectivity/preference for NMDA receptors over AMPA and KA receptors: native receptors
Method in brief: as §3

GluK3 = GluK3 (Rattus norvegicus, UniProt P42264); experiment: Radioligand binding at recombinant homomeric GluK3
Method in brief: as §1

GluK1 = GluK1 (Rattus norvegicus, UniProt P22756); experiment: Radioligand binding at recombinant homomeric GluK1
Chain of GluK1 (P22756 31-920 isoform P22756-4 limits assumed): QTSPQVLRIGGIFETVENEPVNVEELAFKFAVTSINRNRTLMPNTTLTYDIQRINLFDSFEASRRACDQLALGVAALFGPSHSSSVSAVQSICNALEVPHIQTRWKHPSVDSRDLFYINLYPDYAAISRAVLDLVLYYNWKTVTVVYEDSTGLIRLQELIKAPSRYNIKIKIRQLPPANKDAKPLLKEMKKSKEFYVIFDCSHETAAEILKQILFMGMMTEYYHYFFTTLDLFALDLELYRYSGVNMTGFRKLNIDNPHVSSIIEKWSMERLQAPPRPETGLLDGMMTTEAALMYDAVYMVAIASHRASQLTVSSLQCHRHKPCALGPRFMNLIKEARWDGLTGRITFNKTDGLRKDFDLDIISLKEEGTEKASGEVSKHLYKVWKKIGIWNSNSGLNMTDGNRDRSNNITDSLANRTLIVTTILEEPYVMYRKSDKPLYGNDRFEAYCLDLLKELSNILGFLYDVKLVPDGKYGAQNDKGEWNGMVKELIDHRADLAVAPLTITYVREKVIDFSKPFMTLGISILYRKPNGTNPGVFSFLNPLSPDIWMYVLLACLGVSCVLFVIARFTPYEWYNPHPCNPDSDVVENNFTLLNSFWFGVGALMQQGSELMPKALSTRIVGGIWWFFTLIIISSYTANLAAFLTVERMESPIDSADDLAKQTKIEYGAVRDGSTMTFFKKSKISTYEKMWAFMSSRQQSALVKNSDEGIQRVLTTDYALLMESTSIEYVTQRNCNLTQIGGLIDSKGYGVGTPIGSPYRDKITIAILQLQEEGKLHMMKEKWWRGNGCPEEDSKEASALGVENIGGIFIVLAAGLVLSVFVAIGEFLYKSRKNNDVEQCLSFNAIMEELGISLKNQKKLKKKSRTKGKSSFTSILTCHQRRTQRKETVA
Method in brief: as §1

GluA1 = GluA1 (Rattus norvegicus, UniProt P19490); experiment: Radioligand binding at recombinant homomeric GluA1
Method in brief: (§4)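 Membranes from sf9 cells expressing rat homomeric GluA1 or GluA2 were incubated with [3H]-(S)-AMPA and test compound for 2 h at 4 °C. Buffer was 50 mM Tris-HCl, 0.1 M KSCN, 2.5 mM CaCl2, pH 7.2. Samples were filtered on GF/C, washed twice with ice-cold buffer and counted by scintillation. Competition curves used 12–16 concentrations in triplicate. Ki came from a one-site fit and nH from a four-parameter logistic fit.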

GluA2 = GluA2 (Rattus norvegicus, UniProt P19491); experiment: Radioligand binding at recombinant homomeric GluA2
Method in brief: as §4

Chain of GluK2 (P42260 32-908): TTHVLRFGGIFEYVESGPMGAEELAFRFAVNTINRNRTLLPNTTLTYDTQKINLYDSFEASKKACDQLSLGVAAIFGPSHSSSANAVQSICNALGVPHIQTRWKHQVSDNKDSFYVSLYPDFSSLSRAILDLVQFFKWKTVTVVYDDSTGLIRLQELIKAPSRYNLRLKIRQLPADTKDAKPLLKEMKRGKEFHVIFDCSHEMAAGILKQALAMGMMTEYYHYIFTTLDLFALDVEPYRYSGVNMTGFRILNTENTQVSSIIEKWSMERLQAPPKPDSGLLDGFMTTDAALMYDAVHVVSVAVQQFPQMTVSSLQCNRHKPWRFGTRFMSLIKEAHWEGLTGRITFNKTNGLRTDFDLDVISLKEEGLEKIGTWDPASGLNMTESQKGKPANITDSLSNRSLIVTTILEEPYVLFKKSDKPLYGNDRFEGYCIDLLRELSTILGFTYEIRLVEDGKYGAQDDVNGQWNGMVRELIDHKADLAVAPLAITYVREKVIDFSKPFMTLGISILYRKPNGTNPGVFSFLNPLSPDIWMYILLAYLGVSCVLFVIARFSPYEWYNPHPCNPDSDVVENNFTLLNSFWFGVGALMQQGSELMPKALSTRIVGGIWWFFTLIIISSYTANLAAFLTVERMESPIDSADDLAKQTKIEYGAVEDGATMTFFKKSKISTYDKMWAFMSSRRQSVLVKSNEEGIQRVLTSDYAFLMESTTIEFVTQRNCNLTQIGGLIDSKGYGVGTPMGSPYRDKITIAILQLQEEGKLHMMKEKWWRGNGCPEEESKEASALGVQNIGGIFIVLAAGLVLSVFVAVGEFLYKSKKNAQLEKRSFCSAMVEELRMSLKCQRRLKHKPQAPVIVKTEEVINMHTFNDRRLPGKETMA

Structure (SMILES)	Ki (GluK2) [µM]	IC50 [1] [µM]	selectivity for GluN1/2A over GluN1/2B and GluN1/2C [2] [fold]	selectivity for GluN1/2A over GluN1/2D [2] [fold]	IC50 [3] [µM]	IC50 [4] [µM]	IC50 (native AMPA receptors) [µM]	IC50 [5] [µM]	KA IC50, native iGluRs (synaptosomes) (native KA receptors) [µM]	NMDA pKi with SEM (in brackets) (native NMDA receptors)	Ki (native NMDA receptors) [µM]	Ki (GluK3) [µM]	Ki (GluK1) [µM]	AMPA pIC50 with SEM (in brackets) (native AMPA receptors)	KA pIC50 with SEM (in brackets) (native KA receptors)	increase in affinity for native NMDA receptors (native NMDA receptors) [fold]	selectivity/preference for NMDA receptors over AMPA and KA receptors (native NMDA receptors) [fold]	Ki (GluA1) [µM]	Ki (GluA2) [µM]
O=C(O)c1ccc([C@H]2CCN[C@@H]2C(=O)O)cc1C(=O)O [4h, 4-((2S,3R)-2-Carboxypyrrolidin-3-yl)phthalic acid tri sodium salt]	> 100	0.75 ± 0.03	6 to 10	32 to 34	24.3 ± 1.46	4.24 ± 0.13	> 100	5.17 ± 0.12	>100	5.88 ± 0.06	1.3	> 100	> 100						
Cl.O=C(O)c1cc(C(=O)O)cc([C@H]2CCN[C@@H]2C(=O)O)c1 [5c, 5-((2S,3R)-2-Carboxypyrrolidin-3-yl)isophthalic acid hydrochloride]	> 100	0.63 ± 0.01	6 to 10	32 to 34	21.2 ± 0.37	4.37 ± 0.17	36	6.27 ± 0.13	63	6.32 ± 0.03	0.48	15.7 ± 3.1	12.5 ± 1.7	4.45 ± 0.04	4.21 ± 0.05	9	75		
Cl.O=C(O)c1cc(-c2cnn[nH]2)cc([C@H]2CCN[C@@H]2C(=O)O)c1 [5d, (2S,3R)-3-(3-Carboxy-5-(1H-1,2,3-triazol-5-yl)phenyl)pyrrolidine-2-carboxylic acid hydrochloride]	> 100	1.36 ± 0.06			18.5 ± 1.54	3.51 ± 0.18	21	7.28 ± 0.17	20	6.08±0.05	0.83	10 to 50	> 50	4.69 ±0.04	4.71±0.06	7	24		
Cl.O=C(O)c1cc(-c2ccccn2)cc([C@H]2CCN[C@@H]2C(=O)O)c1 [5e, (2S,3R)-3-(3-Carboxy-5-(pyridin-2-yl)phenyl)pyrrolidine-2-carboxylic acid hydrochloride]	> 100						40		20	5.42±0.01	3.8	6.4 ± 0.41	20 ± 1.8	4.40±0.05	4.71±0.05			19	55
Cl.O=C(O)c1cc(-c2cccnc2)cc([C@H]2CCN[C@@H]2C(=O)O)c1 [5f, (2S,3R)-3-(3-Carboxy-5-(pyridin-3-yl)phenyl)pyrrolidine-2-carboxylic acid hydrochloride]	> 100						29		23	5.51±0.02	3.1	5.9 ± 0.62	25 ± 1.2	4.57±0.13	4.65±0.03			15	40
Cl.O=C(O)c1cc(-c2ccncc2)cc([C@H]2CCN[C@@H]2C(=O)O)c1 [5g, (2S,3R)-3-(3-Carboxy-5-(pyridin-4-yl)phenyl)pyrrolidine-2-carboxylic acid hydrochloride]	> 100						27		25	5.76±0.01	1.7	6.5 ± 0.92	22 ± 2.3		4.61±0.05			12	33
